Assay results taken from publication PMC2196277 (The Journal of Experimental Medicine, 1997).

Columns and labels:
H2-K^d [1] = target: T1, H2-K^d (Mus musculus, UniProt P01902); assay type: cell-based, BALB/c
H2-K^d [2] = target: T1, H2-K^d; settings: ref [17], [19], [20]; cited from earlier work
H2-K^d [3] = target: T1, H2-K^d; assay type: cell-based, BALB/c; settings: infected cells; for half-life of peptide–H2-K^d complexes: normally trafficking H2-K^d (no BFA)
Summary of the method: (§1)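 J774 monolayers in antibiotic-free RP10 were infected for 30 min with log-phase L. monocytogenes (OD600 0.1), then kept in 5 μg/ml gentamicin. BFA was added 3 h post-infection, and tetracycline or CHX–ANM at 4 h. Cells were scraped, extracted in 0.1% TFA, homogenised, sonicated, ultracentrifuged and HPLC-fractionated. Fractions were titrated in triplicate on 51Cr-labelled P815 with Kd-restricted CTL clones against synthetic-peptide standards, giving epitopes per infected cell.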

[4] = target: T2, H2-K^d (L. monocytogenes-infected J774 cells) (Mus musculus, UniProt P01902); settings: ref [17], cited from earlier work
T2 sequence (P01902 22-368): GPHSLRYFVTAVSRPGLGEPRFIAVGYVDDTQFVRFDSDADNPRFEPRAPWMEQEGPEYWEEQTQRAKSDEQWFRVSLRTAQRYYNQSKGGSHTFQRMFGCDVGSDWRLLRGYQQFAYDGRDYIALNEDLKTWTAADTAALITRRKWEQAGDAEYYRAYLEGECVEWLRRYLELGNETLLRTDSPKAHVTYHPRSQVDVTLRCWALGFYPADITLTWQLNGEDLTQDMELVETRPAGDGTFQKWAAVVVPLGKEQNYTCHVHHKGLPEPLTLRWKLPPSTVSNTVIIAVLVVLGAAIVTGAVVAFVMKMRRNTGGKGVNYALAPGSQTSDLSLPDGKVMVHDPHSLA
T2 sequence (P01887 21-119, further chain): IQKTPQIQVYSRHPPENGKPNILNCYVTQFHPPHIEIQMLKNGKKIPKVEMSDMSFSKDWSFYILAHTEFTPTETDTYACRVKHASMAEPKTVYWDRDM

[5] = target: T2, H2-K^d (L. monocytogenes-infected J774 cells); assay: CTL epitope quantification; assay type: cell-based, BALB/c; settings: for loss of epitope in BFA-treated cells after tetracycline: BFA added 3 h and TCN 4 h after infection; for time for which intracellularly retained H2-K^d binds new epitopes: BFA-treated, CHX–ANM 4 h after infection, up to; for epitopes per cell after CHX–ANM treatment: CHX and ANM added 4 h after infection
Summary of the method: as §1

[6] = system: CTL responding to epitope; settings: murine infection with L. monocytogenes; ref [31]; cited from earlier work

T1 sequence (P01902 22-368): as the sequence (P01902 22-368) above
T1 sequence (P01887 21-119, further chain): as the sequence (P01887 21-119, further chain) above

| Compound | effect of BFA on H2-K^d trafficking / retention (H2-K^d [1]) | number of secreted antigen molecules degraded per H2-K^d-associated epitope (H2-K^d [2]) | stability of complex with H2-K^d (summary) (H2-K^d [3]) | half-life of complexes retained intracellularly with brefeldin A (H2-K^d [3]; + BFA) | half-life of peptide–H2-K^d complexes (H2-K^d [3]) | generation of epitope relative to p60 217-225 ([4]; L. monocytogenes infected J774 cells) | amount of epitope extracted relative to p60 217-225 ([4]; first few hours of infection, J774) | prevalence of epitope throughout cellular infection ([4]; infected cells, continuous antigen production) | epitopes per cell 3 h after tetracycline ([5]; 3 h after tetracycline (20 μg/ml, added 4 h after infection), no BFA) | increase of epitopes extracted from BFA-treated vs untreated cells ([5]; BFA added 3 h after infection, 6–7 h after infection, no tetracycline) | loss of epitope in BFA-treated cells after tetracycline [5] | time for which intracellularly retained H2-K^d binds new epitopes [5] | epitopes per cell after CHX–ANM treatment ([5]; no BFA) | epitopes per cell at tetracycline addition ([5]; start of drop after tetracycline (20 μg/ml, added 4 h after infection), no BFA) | number of responding CTL relative to p60 449-457 [6] | effect of BFA on amount of epitope extracted ([5]; BFA added 3 h after infection, no tetracycline) |
| --- | --- | --- | --- | --- | --- | --- | --- | --- | --- | --- | --- | --- | --- | --- | --- | --- |
| C[C@H]1CCC/C=C/[C@@H]2C[C@H](O)C[C@H]2[C@H](O)/C=C/C(=O)O1 [BFA, brefeldin A] | induces intracellular retention of H2-K^d molecules in infected J774 cells |  |  |  |  |  |  |  |  |  |  |  |  |  |  |  |
| IYVGNGQMI [p60 449-457] |  | 3–11 | forms a more labile complex with H2-K^d | 0.5 h | ~1 h | earlier and faster than p60 217-225 | ~10 times | greater than either LLO 91-99 or p60 217225 throughout cellular infection | 1,000 epitopes/cell | ~60% | very rapid | up to 3 h | decreases after CHX–ANM treatment | 9,000 epitopes/cell |  |  |
| GYKDGNEYI [LLO 91-99, reference compound] |  | 3–11 |  |  |  |  |  |  |  |  |  |  |  |  |  |  |
| KYGVSVQDI [p60 217-225] |  | 35 | forms a stable complex with H2-K^d |  | > 6 h |  |  |  |  |  | decreased only minimally | up to 3 h | stops increasing when host cell protein synthesis is inhibited |  | 10 times | not affected by BFA |
